Source: PubChem (several laboratories)
HSF1 inh: HSF1 inhibition | hit rate 0.77% among 300,000 | activity change, negative = inhibition, % at 7.5 µM (by protocol) | NIH3T3-HGL HSE-luciferase, MG132-induced, luminescence 8 h; active compounds read low;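 active = more than half of replicate wells show activity change below -50%, luminescence cut by over half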;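 also: luciferase reports HSF-1 transcriptional activity via heat shock element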
CHT inh: human CHT choline transport inhibition; Q9GZV3; CHT-expressing cells, membrane potential dye, choline response; active compounds read low; B-score at 10 µM; hit rate 0.86% among 310,000; AID 488975;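 active = B-score over 3 SD under the library average, and starting fluorescence ratio not unusually high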;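 also: choline stimulus applied at its EC90 after an EC20 pre-addition; B-score computed on integrated fluorescence ratio after choline addition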
HSF-1 act: increases HSF-1 driven luciferase reporter signal; activation, % at 9 µM; NIH3T3-HGL HSF-1 luciferase reporter, MG132, 8 h; 100% = twice DMSO control signal; hit rate 1.7% among 300,000;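 active = mean replicate activation of at least 50% with a set share of replicates each reaching 50%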
PHOSPHO1 block: blocks human PHOSPHO1 phosphatase activity; AID 1565; hit rate 1.1% among 290,000; inhibition, % at 13.3 µM; recombinant PHOSPHO1, absorbance phosphatase assay; in the data active = inhibition above about 60%
Target sequence (Q8TCT1 whole entry, looked up): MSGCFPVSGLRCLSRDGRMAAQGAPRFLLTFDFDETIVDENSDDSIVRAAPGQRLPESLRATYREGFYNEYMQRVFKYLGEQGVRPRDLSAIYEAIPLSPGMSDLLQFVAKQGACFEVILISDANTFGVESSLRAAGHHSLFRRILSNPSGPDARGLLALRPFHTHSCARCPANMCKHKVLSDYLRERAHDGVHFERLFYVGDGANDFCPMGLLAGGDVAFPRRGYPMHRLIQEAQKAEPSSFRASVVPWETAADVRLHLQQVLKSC
CHT PAM: allosterically activates the human high affinity choline transporter | Q9GZV3 | CHT-expressing cells, membrane potential dye, choline EC20; active compounds read high; LV-AA mutant CHT in HEK293 cells | B-score at 10 µM | hit rate 0.49% among 310,000 | AID 488977;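 active = initial fluorescence not abnormally high and integrated response B-score, plate-corrected, over 3 SD above library mean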
Hep lipid drop: modulators of hepatic lipid droplet formation; hit rate 0.4% among 240,000; AID 1656; inhibition, % at 6.5 µM; AML12 mouse hepatocytes, oleate lipid droplets, BODIPY imaging;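 active = lipid droplet intensity inhibited by at least 50%, with more than 500 cells counted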
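Material – mouse AML12 hepatocyte cell line, fixed after treatment · Compound dosing – one dose, 6.5 µM compound · Times – compound with oleate, overnight · Measured by – Image-based BODIPY and DAPI two-channel analysis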
A number is an active result; 0 = inactive; ? = inconclusive; - = not tested or not shown. Most compounds without a hit are left out; they make up all but 4.9% or so of the library.

SMILES | HSF1 inh | CHT inh | HSF-1 act | PHOSPHO1 block | CHT PAM | Hep lipid drop
S=c1[nH]nc(-c2cccnc2)n1C1CCCCC1 | 0 | 0 | 0 | 0 | 0 | 0
CCN(Cc1ccc2c(c1)OCO2)C(=O)/C=C/c1cccc(Br)c1 | -73.9 | 0 | 0 | 0 | 0 | 0
CC1(C)COC(Cn2c3ccccc3c3ccccc32)O1 (configuration not stated) | 0 | 0 | 0 | 0 | 0 | 0
CC(C)CCOc1ccc(C(=O)O)cc1 | 0 | 0 | 0 | 0 | 0 | 0
Cc1cc(C)c(C)c(C(=O)CSc2nnc(-c3ccc4[nH]c(C)c(C)c4c3)o2)c1C | 0 | 0 | 0 | 61.1 | 0 | 0
O=C(CC(Nc1ccc(F)cc1)C(=O)O)c1ccccc1 (configuration not stated) | 0 | 0 | 56 | 0 | 0 | 0
CCC(=O)Nc1sccc1C(=O)OC | 0 | 0 | 0 | 0 | 0 | 0
COC(=O)c1ccc(S(=O)(=O)N2CCc3ccccc32)cc1 | 0 | 0 | 0 | 0 | 0 | 0
O=C(NCc1ccccn1)Nc1cccc(NC(=O)NCc2ccccn2)c1 | 0 | 0 | 0 | 0 | 0 | 0
Cc1cc(C(=O)NN)c(C)o1 | 0 | 0 | 0 | 61.2 | 0 | 0
Cc1ccc(C2=NCCn3c2c2ccc(C(F)(F)F)cc2[n+]3[O-])cc1 | -55 | 0 | 0 | - | 0 | -
Cc1cc(C)n(C(=O)CNC(=O)c2ccc(C(C)(C)C)cc2)n1 | 0 | 0 | 0 | 0 | 0 | 0
Cc1ccc(C2CC(c3ccccc3)=NN2C(=S)Nc2ccccc2)o1 (configuration not stated) | - | 0 | - | 87.9 | 0 | 0
Cc1sc2nc(SCC(=O)c3cccs3)n(Cc3ccco3)c(=O)c2c1C | 0 | 0 | 0 | 0 | 0 | 0
COc1cc(C(=O)CSc2nnc(-c3ccc(O)cc3)n2CC2CCCO2)ccc1NC(C)=O (configuration not stated) | 0 | 0 | 0 | 79 | 0 | -
CCOC(=O)c1cn[nH]c1C(F)(F)F | 0 | 0 | 56.9 | 0 | 0 | 0
Cc1cc(NC(=O)CSc2nc3c(sc4ccccc43)c(=O)n2CCc2ccccc2)n[nH]1 | 0 | 0 | 0 | 0 | 0 | 0
COc1ccc(NC(=S)NC2CCCCC2)cn1 | 0 | 0 | 0 | 0 | 0 | 0
NS(=O)(=O)c1ccc(NC(=O)COC(=O)/C=C/c2ccc([N+](=O)[O-])cc2)cc1 | 0 | 0 | 0 | 0 | 0 | 0
CC(C)NC(=O)CCCC(=O)NC(C)C | 0 | 0 | 0 | 0 | 0 | 0
CCC(C)Nc1nc2c(c(=O)[nH]c(=O)n2C)n1CCOc1ccccc1 (configuration not stated) | 0 | 0 | 0 | 0 | 0 | 0
COC(=O)c1[nH]c2cccc(OC)c2c1NC(=O)CN(C)CC1OCCO1 | 0 | 0 | 0 | 0 | 0 | -
COc1cc(/C=N/Nc2ccc(F)cc2F)cc(OC)c1O | 0 | 0 | ? | 0 | 0 | 0
Oc1cccc(-c2nc3ccccc3s2)c1 | 0 | 0 | 0 | 0 | 0 | 0
O=C(CSc1nnc(CNc2ccc(Cl)cc2)n1Cc1ccccc1)NCc1ccco1 | 0 | 0 | 63 | 0 | 0 | -
SMILES | HSF1 inh | CHT inh | HSF-1 act | PHOSPHO1 block | CHT PAM | Hep lipid drop
CC(/C=N/n1c(-c2ccccc2)n[nH]c1=S)=C\c1ccco1 | 0 | 0 | 0 | 84 | 0 | 0
Cc1nc(NC(=O)/C=C/c2ccc(Cl)cc2Cl)sc1C(=O)N(C)C | -75.8 | 0 | 0 | 0 | 0 | 0
Cc1cccc(NC(=O)C2SC(=Nc3c(C)cccc3C)C(C(=O)N3CCOCC3)=C2N)c1 (configuration not stated) | -71.7 | 0 | 0 | 0 | 0 | 0
NC(=O)[C@H]1CC2(CC(c3cccc(NC(=O)COc4ccc(Cl)cc4)c3)=NO2)CN1C(=O)c1ccccc1C(=O)c1ccccc1 (some centres not stated) | 0 | 0 | 0 | 0 | 0 | 0
CSc1ccc(CCNC(=O)c2nn(C)c3c2CS(=O)(=O)c2ccccc2-3)cc1 | 0 | 0 | 51.1 | 0 | 0 | 0
CC(=O)c1ccc(OCCNS(=O)(=O)c2ccc(-n3cnnn3)c(C)c2)cc1 | 0 | 0 | 0 | 0 | 0 | 0
CCOC(=O)c1c(NC(=O)C(C)S(=O)(=O)c2cn(CC)c3ccccc23)sc2c1CCCC2 (configuration not stated) | 0 | 0 | 0 | 0 | 0 | 0
O=[N+]([O-])c1ccc2nn(Cc3ccccc3)cc2c1 | 0 | 0 | 0 | - | 0 | -
CCOc1ccc(CCNC(=O)COC(=O)CSc2ccccc2C)cc1OCC | 0 | 0 | 0 | 0 | 0 | 0
Cc1cccc(N2C(=O)CS/C2=N\NC(=O)c2ccc(Br)cc2)c1C | -72 | 0 | 0 | 0 | 0 | 0
COc1cc2c(cc1NC(=O)C(C)Sc1ccc(NC(C)=O)cc1)oc1ccccc12 (configuration not stated) | -60 | 0 | 0 | 0 | 0 | 0
COc1ccc(/C(C)=N/NC(=S)NCCc2ccccc2)c(O)c1 | 0 | 0 | 53 | 0 | 0 | 0
O=C(COC(=O)c1ccccc1Nc1ccc(SC(F)F)cc1)NCc1ccco1 | 0 | 0 | 0 | 0 | 0 | -
Cc1nc2c(-c3ccc(Cl)cc3)cnn2c(N)c1-c1ccc(F)cc1 | -74.4 | 0 | 0 | - | 0 | -
O=[N+]([O-])c1ccc(-c2cn(-c3ccccc3F)c(=S)[nH]2)cc1 | 0 | 0 | 60.3 | 0 | 0 | 0
O=C(O)c1cccc(NC2=C(Cl)C(=O)c3ccccc3C2=O)c1 | -88.1 | - | 0 | 0 | - | 0
COc1ccc(Nc2cccccc2=O)cc1 | 0 | 0 | 0 | 62.0 | 0 | -
CCC(=O)Nc1cc(NC(=O)CSc2ncc(-c3ccc(F)cc3)n2Cc2ccco2)ccc1C | 0 | 0 | 77 | 72 | 0 | -
O=C(NC1CCCCC1)C(c1ccncc1)N(Cc1ccccc1)C(=O)c1ccc(-c2ccccc2)[nH]1 (configuration not stated) | 0 | 0 | 55 | 0 | 0 | -
COC(=O)C(C)Sc1n[nH]c(=S)s1 (configuration not stated) | 0 | 0 | 0 | 102 | 0 | 0
S=c1[nH]nc(NCCCN2CCOCC2)s1 | 0 | 0 | 0 | 62.3 | 0 | 0
CS(=O)(=O)NNC(=O)c1csc(Cc2c(Cl)sc3ccc(Cl)cc23)n1 | 0 | 0 | 0 | 0 | 0 | 0
COc1ccc(CC(=O)NCC2CCCN(Cc3cccc(SC)c3)C2)cc1 (configuration not stated) | 0 | 0 | 0 | 61.1 | 0 | 0
CCOc1cc(CNCCc2ccccc2)ccc1OCC(=O)NC(C)(C)C | 0 | 0 | 0 | 0 | 0 | 0
CC(C)OCCCNC(=O)Cn1ccc2cc(S(=O)(=O)N3CCCCC3)ccc21 | 0 | 0 | 0 | 0 | 0 | 0
SMILES | HSF1 inh | CHT inh | HSF-1 act | PHOSPHO1 block | CHT PAM | Hep lipid drop
CCn1c(CNc2cccc(Cl)c2)nnc1SCC(=O)OC1CCCCC1 | 0 | 0 | 0 | 0 | 0 | 0
COc1cccc(OCc2nnc(SCC(=O)NCc3ccco3)n2CCc2ccccc2)c1 | 0 | 0 | 0 | 62 | 0 | -
CCOC(=O)C/C(C)=N/NC(=O)CNc1cccc(Cl)c1C | 0 | 0 | 0 | 0 | 0 | 0
CCOCCCNC(=O)C1CCN(Cc2ccc(OCc3ccccc3)c(OC)c2)CC1 | 0 | 0 | 0 | 0 | 0 | 0
O=[N+]([O-])c1cc2c(cc1/C=N/n1c(-c3ccccc3)n[nH]c1=S)OCO2 | 0 | 0 | 0 | 106.0 | 0 | -
Cc1ccccc1C(=O)NC(=S)Nc1ccc(Cc2ccncc2)cc1 | 0 | 0 | 0 | 0 | 0 | 0
